Data taken from article PMC10634246 (ACS Omega, 2023).

What was measured:
[1] = test system: eNOS; assay: Western blot, eNOS expression in HUVEC; format: cell-based, human; details: peptide 100 μM, 4 h, then Ang II 5 μM, 24 h
Summary of the method: (§1)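 HUVECs at 5 × 10^6 cells/well, pretreated with 100 μM test peptide 4 h, then Ang II 5 μM 24 h. Lysed in ice-cold buffer 30 min, spun 12,000 × g 10 min, protein by BCA. Denatured 95 °C 10 min, 20–40 μg on 10% SDS-PAGE, PVDF transfer. Blocked in 5% BSA 1 h RT, primary antibody 4 °C overnight, secondary 1 h RT. Triplicate, mean ± SD.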

[2] = test system: Nrf2; assay: Western blot, Nrf2 expression in HUVEC; format: cell-based, human; details: peptide 100 μM, 4 h, then Ang II 5 μM, 24 h; for expression of Nrf2 protein: gray scale analysis of bands
Summary of the method: as §1

[3] = test system: p-eNOS; assay: Western blot, p-eNOS in HUVEC; format: cell-based, human; details: peptide 100 μM, 4 h, then Ang II 5 μM, 24 h
Summary of the method: as §1

[4] = test system: HUVEC; assay: HUVEC morphology and cell number, inverted microscope; format: cell-based, human; details: peptide 100 μM, 4 h, then Ang II 5 μM, 24 h; 200×
Summary of the method: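 HUVECs were suspended in fresh medium at a final 4 × 10^5 cells/well in 6-well plates and given 100 μM test peptide for 4 h. Medium was discarded, then 5 μM Ang II was added for 24 h. Cells were observed and photographed under an inverted microscope.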

[5] = test system: HUVEC; assay: NO level in HUVEC; format: cell-based, human; details: peptide 100 μM, 4 h, then Ang II 5 μM, 24 h; for NO level: assay kit, n = 3
[6] = test system: ET-1; assay: Western blot, ET-1 expression in HUVEC; format: cell-based, human; details: peptide 100 μM, 4 h, then Ang II 5 μM, 24 h
Summary of the method: as §1

[7] = test system: CAT; assay: CAT activity in HUVEC; format: cell-based, human; details: peptide 100 μM, 4 h, then Ang II 5 μM, 24 h; assay kit; n = 3
[8] = test system: GSH-Px; assay: GSH-Px activity in HUVEC; format: cell-based, human; details: peptide 100 μM, 4 h, then Ang II 5 μM, 24 h; assay kit; n = 3
[9] = test system: SOD; assay: SOD activity in HUVEC; format: cell-based, human; details: peptide 100 μM, 4 h, then Ang II 5 μM, 24 h; assay kit; n = 3
[10] = test system: HUVEC; assay: MDA content in HUVEC; format: cell-based, human; details: 24 h, n = 3
[11] = test system: eNOS and ET-1; details: cited from earlier work
[12] = test system: NQO1; assay: Western blot, NQO1 expression in HUVEC; format: cell-based, human; details: peptide 100 μM, 4 h, then Ang II 5 μM, 24 h; gray scale analysis of bands
Summary of the method: as §1

[13] = test system: HepG2; details: cited from earlier work
[14] = test system: HO-1; assay: Western blot, HO-1 expression in HUVEC; format: cell-based, human; details: peptide 100 μM, 4 h, then Ang II 5 μM, 24 h; gray scale analysis of bands
Summary of the method: as §1

[15] = test system: HUVECs; details: Ang II-stimulated HUVECs; cited from earlier work

Substance	eNOS expression [1]	expression of Nrf2 protein [2]	eNOS phosphorylation (p-eNOS) [3]	HUVEC morphology [4]	number of cells [4]	NO level [5]	ET-1 expression [6]	CAT activity [7]	GSH-Px activity [8]	SOD activity [9]	effect on eNOS and ET-1 levels [11]	NQO1 expression [12]	protection against hyperglycemia-induced HepG2 damage [13]	HO-1 expression [14]	other results
Angiotensin II [Ang II, reference compound]	obvious inhibition	significantly inhibited	obvious inhibition	polygonal or round with the blurred cell boundaries	significantly reduced compared with the Con group	obvious inhibition	increased	significantly reduced	significantly reduced	significantly reduced					increase of MDA content compared to the Con group ([10]; Ang II 5 μM, compared to Con group): 200%
IPIPATKT											improvement effects				
IVTNWDDMEK											improvement effects				
KLHDEEVA [KA-8]	increased	reversed the inhibitory effect of Ang II	increased	did not improve the number and morphology of cells as significantly as PG-8	did not improve the number and morphology of cells as significantly as PG-8	increased	markedly blocked the Ang II-induced changes	significantly reversed the decline	significantly reversed the decline	significantly reversed the decline		increased	revealed the protective effects	increased	
LSGYGP											improvement effects				protection against oxidative stress and endothelial injury [15]: revealed protective effects
PSRILYG [PG-7]	increased	reversed the inhibitory effect of Ang II	increased		significantly reversed	increased	markedly blocked the Ang II-induced changes	significantly rebounded to the levels in the Con group	significantly rebounded to the levels in the Con group	significantly rebounded to the levels in the Con group		increased	revealed the protective effects	higher than that in the KA-8 group	eNOS level higher than in the Ang II group ([1]; compared to Ang II group): more than 100%; Nrf2 content higher than in the Con group ([2]; compared to Con group): about 50%; p-eNOS level higher than in the Ang II group ([3]; compared to Ang II group): more than 100%; NO level higher than in the Ang II group ([5]; compared to Ang II group): more than 100%; level of intracellular MDA ([10]; peptide 100 μM, 4 h, then Ang II 5 μM, assay kit): decreased to that of the Con group
